# Reference: ChEMBL document CHEMBL5104225, “Synthesis and structure-activity relationship studies of N-terminal analogues of the lipopeptide antibiotics brevicidine and laterocidine” (RSC Med Chem, 2022)
# Bridge positions count the residues as written; N and C are the ends. Square brackets hold non-standard residues; d marks the D form. Peptide text beside a SMILES is read from it. * marks the point of attachment. Octanoyl(7-Me) = CC(C)CCCCCC(=O)*; Palmitoyl = CCCCCCCCCCCCCCCC(=O)*; Myristoyl = CCCCCCCCCCCCCC(=O)*; Lauroyl = CCCCCCCCCCCC(=O)*; dOrn = NCCC[C@@H](N)C(=O)O; Octanoyl = CCCCCCCC(=O)*; Orn = NCCC[C@H](N)C(=O)O; Butyryl = CCCC(=O)*
# Assays:
# Format in all cases: functional
# Escherichia coli [1] = test: Antibacterial activity against Escherichia coli ATCC 25922 assessed as inhibition of bacterial growth incubated for 18 hrs by CLSI protocol based method
# In short: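 Broth microdilution MIC. Strain streaked from glycerol stock on sheep blood agar (16 h, 37 °C); a colony was grown in TSB at 37 °C, 220 rpm, to OD600 about 0.5. Cells were diluted in MHB to 2×10^5 CFU/mL and added 1:1 to serial dilutions in MHB in polypropylene plates.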
# Klebsiella pneumoniae = test: Antibacterial activity against Klebsiella pneumoniae ATCC 13883 assessed as inhibition of bacterial growth incubated for 18 hrs by CLSI protocol based method
# In short: (§1)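 Single colonies from blood agar (16 h, 37 °C) grown in TSB at 37 °C, 220 rpm to OD600 ~0.5, then diluted in MHB to 2×10^5 CFU/mL. Mixed with serial MHB dilutions of DMSO stocks in polypropylene plates, sealed, and incubated 18 h at 37 °C, 600 rpm. MIC was taken as the lowest concentration with no visible growth; three technical replicates.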
# Acinetobacter baumannii = test: Antibacterial activity against Acinetobacter baumannii ATCC 17961 assessed as inhibition of bacterial growth incubated for 18 hrs by CLSI protocol based method; in short: as §1
# Pseudomonas aeruginosa = test: Antibacterial activity against Pseudomonas aeruginosa PAO1 assessed as inhibition of bacterial growth incubated for 18 hrs by CLSI protocol based method; in short: as §1
# Staphylococcus aureus = test: Antibacterial activity against Staphylococcus aureus USA300 assessed as inhibition of bacterial growth incubated for 18 hrs by CLSI protocol based method; in short: as §1
# Escherichia coli [2] = test: Antibacterial activity against colistin-resistant Escherichia coli ATCC 25922 carrying MCR-1 gene assessed as inhibition of bacterial growth incubated for 18 hrs by CLSI protocol based method
# In short: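 Broth microdilution MIC. MCR-1 strain grown from glycerol stock in TSB with kanamycin (16 h, 37 °C, 220 rpm), diluted 100-fold in the same medium and grown to OD600 about 0.5. Cells were diluted in MHB to 2×10^5 CFU/mL and added 1:1 to serial dilutions in MHB. Incubated 18 h, 37 °C, 600 rpm; visual lowest no-growth concentration; three technical replicates.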
Compound,MIC (Escherichia coli [1]) [µg/mL],MIC (Klebsiella pneumoniae) [µg/mL],MIC (Acinetobacter baumannii) [µg/mL],MIC (Pseudomonas aeruginosa) [µg/mL],MIC (Staphylococcus aureus) [µg/mL],MIC (Escherichia coli [2]) [µg/mL]
CC[C@H](C)[C@@H]1NC(=O)[C@@H](NC(=O)[C@H](Cc2c[nH]c3ccccc23)NC(=O)[C@@H](CCCN)NC(=O)CNC(=O)[C@H](CCCN)NC(=O)[C@@H](CCCN)NC(=O)[C@@H](Cc2c[nH]c3ccccc23)NC(=O)[C@@H](Cc2ccc(O)cc2)NC(=O)[C@H](N)CC(N)=O)[C@@H](C)OC(=O)[C@H](CO)NC(=O)CNC1=O,> 32,> 32,> 32,16,> 32,
CC[C@H](C)[C@@H]1NC(=O)[C@@H](NC(=O)[C@H](Cc2c[nH]c3ccccc23)NC(=O)[C@@H](CCCN)NC(=O)CNC(=O)[C@H](CCCN)NC(=O)[C@@H](CCCN)NC(=O)[C@@H](Cc2c[nH]c3ccccc23)NC(=O)[C@@H](Cc2ccc(O)cc2)NC(=O)[C@H](N)CO)[C@@H](C)OC(=O)CNC(=O)CNC(=O)[C@H](CC(N)=O)NC1=O (H-[dS][dY][dW][dOrn][Orn]G[dOrn]WTINGG; ester 9-C),> 32,> 32,> 32,> 32,> 32,
CCCCCCCCCCCC(=O)N[C@H](CC(N)=O)C(=O)N[C@H](Cc1ccc(O)cc1)C(=O)N[C@H](Cc1c[nH]c2ccccc12)C(=O)N[C@H](CCCN)C(=O)N[C@@H](CCCN)C(=O)NCC(=O)N[C@H](CCCN)C(=O)N[C@@H](Cc1c[nH]c2ccccc12)C(=O)N[C@@H]1C(=O)N[C@@H]([C@@H](C)CC)C(=O)NCC(=O)N[C@@H](CO)C(=O)O[C@@H]1C (Lauroyl-[dN][dY][dW][dOrn][Orn]G[dOrn]WTIGS; ester 9-C),8,8,4,16,32,8
CCCCCCCCCCCCCCCC(=O)N[C@H](CO)C(=O)N[C@H](Cc1ccc(O)cc1)C(=O)N[C@H](Cc1c[nH]c2ccccc12)C(=O)N[C@H](CCCN)C(=O)N[C@@H](CCCN)C(=O)NCC(=O)N[C@H](CCCN)C(=O)N[C@@H](Cc1c[nH]c2ccccc12)C(=O)N[C@@H]1C(=O)N[C@@H]([C@@H](C)CC)C(=O)N[C@@H](CC(N)=O)C(=O)NCC(=O)NCC(=O)O[C@@H]1C (Palmitoyl-[dS][dY][dW][dOrn][Orn]G[dOrn]WTINGG; ester 9-C),32,> 32,4,32,32,32
CCCCCCCCCCCCCC(=O)N[C@H](CO)C(=O)N[C@H](Cc1ccc(O)cc1)C(=O)N[C@H](Cc1c[nH]c2ccccc12)C(=O)N[C@H](CCCN)C(=O)N[C@@H](CCCN)C(=O)NCC(=O)N[C@H](CCCN)C(=O)N[C@@H](Cc1c[nH]c2ccccc12)C(=O)N[C@@H]1C(=O)N[C@@H]([C@@H](C)CC)C(=O)N[C@@H](CC(N)=O)C(=O)NCC(=O)NCC(=O)O[C@@H]1C (Myristoyl-[dS][dY][dW][dOrn][Orn]G[dOrn]WTINGG; ester 9-C),8,8,2,8,16,8
CCCCCCCCCCCCCCCC(=O)N[C@H](CC(N)=O)C(=O)N[C@H](Cc1ccc(O)cc1)C(=O)N[C@H](Cc1c[nH]c2ccccc12)C(=O)N[C@H](CCCN)C(=O)N[C@@H](CCCN)C(=O)NCC(=O)N[C@H](CCCN)C(=O)N[C@@H](Cc1c[nH]c2ccccc12)C(=O)N[C@@H]1C(=O)N[C@@H]([C@@H](C)CC)C(=O)NCC(=O)N[C@@H](CO)C(=O)O[C@@H]1C (Palmitoyl-[dN][dY][dW][dOrn][Orn]G[dOrn]WTIGS; ester 9-C),> 32,> 32,32,> 32,> 32,
CCCCCCCCCCCCCC(=O)N[C@H](CC(N)=O)C(=O)N[C@H](Cc1ccc(O)cc1)C(=O)N[C@H](Cc1c[nH]c2ccccc12)C(=O)N[C@H](CCCN)C(=O)N[C@@H](CCCN)C(=O)NCC(=O)N[C@H](CCCN)C(=O)N[C@@H](Cc1c[nH]c2ccccc12)C(=O)N[C@@H]1C(=O)N[C@@H]([C@@H](C)CC)C(=O)NCC(=O)N[C@@H](CO)C(=O)O[C@@H]1C (Myristoyl-[dN][dY][dW][dOrn][Orn]G[dOrn]WTIGS; ester 9-C),16,32,4,32,> 32,16
CCCCCCCC(=O)N[C@H](CO)C(=O)N[C@H](Cc1ccc(O)cc1)C(=O)N[C@H](Cc1c[nH]c2ccccc12)C(=O)N[C@H](CCCN)C(=O)N[C@@H](CCCN)C(=O)NCC(=O)N[C@H](CCCN)C(=O)N[C@@H](Cc1c[nH]c2ccccc12)C(=O)N[C@@H]1C(=O)N[C@@H]([C@@H](C)CC)C(=O)N[C@@H](CC(N)=O)C(=O)NCC(=O)NCC(=O)O[C@@H]1C (Octanoyl-[dS][dY][dW][dOrn][Orn]G[dOrn]WTINGG; ester 9-C),2,2,4,2,> 32,2
CC[C@H](C)[C@@H]1NC(=O)[C@@H](NC(=O)[C@H](Cc2c[nH]c3ccccc23)NC(=O)[C@@H](CCCN)NC(=O)CNC(=O)[C@H](CCCN)NC(=O)[C@@H](CCCN)NC(=O)[C@@H](Cc2c[nH]c3ccccc23)NC(=O)[C@@H](Cc2ccc(O)cc2)NC(=O)[C@@H](CO)NC(=O)CCCCCC(C)C)[C@@H](C)OC(=O)CNC(=O)CNC(=O)[C@H](CC(N)=O)NC1=O ({Octanoyl(7-Me)}-[dS][dY][dW][dOrn][Orn]G[dOrn]WTINGG; ester 9-C),2,2,2,4,> 32,2
CCCCCCCC(=O)N[C@H](CC(N)=O)C(=O)N[C@H](Cc1ccc(O)cc1)C(=O)N[C@H](Cc1c[nH]c2ccccc12)C(=O)N[C@H](CCCN)C(=O)N[C@@H](CCCN)C(=O)NCC(=O)N[C@H](CCCN)C(=O)N[C@@H](Cc1c[nH]c2ccccc12)C(=O)N[C@@H]1C(=O)N[C@@H]([C@@H](C)CC)C(=O)NCC(=O)N[C@@H](CO)C(=O)O[C@@H]1C (Octanoyl-[dN][dY][dW][dOrn][Orn]G[dOrn]WTIGS; ester 9-C),16,16,16,8,> 32,16
CCCCCCCCCCCC(=O)N[C@H](CO)C(=O)N[C@H](Cc1ccc(O)cc1)C(=O)N[C@H](Cc1c[nH]c2ccccc12)C(=O)N[C@H](CCCN)C(=O)N[C@@H](CCCN)C(=O)NCC(=O)N[C@H](CCCN)C(=O)N[C@@H](Cc1c[nH]c2ccccc12)C(=O)N[C@@H]1C(=O)N[C@@H]([C@@H](C)CC)C(=O)N[C@@H](CC(N)=O)C(=O)NCC(=O)NCC(=O)O[C@@H]1C (Lauroyl-[dS][dY][dW][dOrn][Orn]G[dOrn]WTINGG; ester 9-C),4,8,2,8,32,4
COLISTIN,0.5,0.5,< 0.25,4,> 32,8
CCCC(=O)N[C@H](CC(N)=O)C(=O)N[C@H](Cc1ccc(O)cc1)C(=O)N[C@H](Cc1c[nH]c2ccccc12)C(=O)N[C@H](CCCN)C(=O)N[C@@H](CCCN)C(=O)NCC(=O)N[C@H](CCCN)C(=O)N[C@@H](Cc1c[nH]c2ccccc12)C(=O)N[C@@H]1C(=O)N[C@@H]([C@@H](C)CC)C(=O)NCC(=O)N[C@@H](CO)C(=O)O[C@@H]1C (Butyryl-[dN][dY][dW][dOrn][Orn]G[dOrn]WTIGS; ester 9-C),32,8,32,16,> 32,32
CC[C@H](C)[C@@H]1NC(=O)[C@@H](NC(=O)[C@H](Cc2c[nH]c3ccccc23)NC(=O)[C@@H](CCCN)NC(=O)CNC(=O)[C@H](CCCN)NC(=O)[C@@H](CCCN)NC(=O)[C@@H](Cc2c[nH]c3ccccc23)NC(=O)[C@@H](Cc2ccc(O)cc2)NC(=O)[C@@H](CO)NC(C)=O)[C@@H](C)OC(=O)CNC(=O)CNC(=O)[C@H](CC(N)=O)NC1=O (Ac-[dS][dY][dW][dOrn][Orn]G[dOrn]WTINGG; ester 9-C),> 32,> 32,> 32,16,> 32,
CC[C@H](C)[C@@H]1NC(=O)[C@@H](NC(=O)[C@H](Cc2c[nH]c3ccccc23)NC(=O)[C@@H](CCCN)NC(=O)CNC(=O)[C@H](CCCN)NC(=O)[C@@H](CCCN)NC(=O)[C@@H](Cc2c[nH]c3ccccc23)NC(=O)[C@@H](Cc2ccc(O)cc2)NC(=O)[C@@H](CC(N)=O)NC(C)=O)[C@@H](C)OC(=O)[C@H](CO)NC(=O)CNC1=O (Ac-[dN][dY][dW][dOrn][Orn]G[dOrn]WTIGS; ester 9-C),> 32,> 32,> 32,8,> 32,
